# CASP6 VEID inh: caspase-6 (human) enzyme inhibition | purified caspase-6, Z-VEID-R110 cleavage fluorescence | inhibition, % at 12.5 µM | 0.53% of 350,000 active;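 active means mean inhibition across replicates at least about 35%, with every replicate also reaching that limit, limit read from the data; inconclusive means only one of the two criteria met; inactive means neither criterion met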
# Target sequence (P55212 24-179 limits assumed): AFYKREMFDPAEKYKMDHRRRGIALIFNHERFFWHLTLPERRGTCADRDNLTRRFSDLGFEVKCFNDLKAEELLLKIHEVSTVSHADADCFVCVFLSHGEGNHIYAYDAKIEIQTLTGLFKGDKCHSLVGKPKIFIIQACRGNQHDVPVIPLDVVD
# Target sequence (P55212 194-293 limits assumed): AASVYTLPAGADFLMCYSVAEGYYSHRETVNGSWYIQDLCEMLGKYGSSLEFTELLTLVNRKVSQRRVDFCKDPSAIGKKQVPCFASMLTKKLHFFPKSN
# DENV2 CPE rescue: inhibitors of DENV2 cytopathic effect; DENV2-infected cells, cytopathic effect rescue, plate reader; CPE inhibition, % at 9.99 µM; 1.7% of 350,000 active; in the data active means CPE inhibition above about 20%, passing the limit was not always enough; inconclusive means no clear call, values can overlap the other calls; tested in BHK-21 cells
# FN deposit inh: fibronectin deposition inhibition; AH1F fibroblasts, Alexa488-fibronectin deposition fluorescence, overnight; inhibition, % at 12.6 µM; 0.086% of 350,000 active; AID 743247;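 active means mean inhibition across replicates of 30% or more, regardless of how many single replicates reach that level; inconclusive means mean under 30% yet at least half of replicates reach 30%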
#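 Test system: AH1F fibroblast monolayer depositing Alexa488-labelled fibronectin into matrix. Input: 10000 cells per well. Technique: fluorescence, ex 485 nm, em 525 nm. Buffer or medium: DMEM plus 2% serum, read in PBS. Timing: 1 h cell adhesion before compound, then overnight fibronectin incubation. Compound: single dose, pinned. Read-out basis: inhibition from reduced deposited-fibronectin fluorescence.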
# CaV13 ICDI inh: Primary screen for inhibitors of IQ motif and Ca2+-dependent inactivation inhibitor domain binding in CACNA1D, Förster resonance energy transfer in living cells, …; 0.098% of 340,000 active; HEK cells, CFP/YFP FRET ICDI-IQ, plate reader, 10 min; percent FRET-ratio fall versus neutral wells; AID 743397; inhibition, % at 12.3 µM;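 active means mean replicate inhibition of at least 30% and at least 1% of replicates passing that level; inconclusive means only one of the two criteria is met; inactive means neither criterion is met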
# XiGFP reactiv: X-chromosome reactivation activator. XiGFP mouse fibroblasts, % GFP-positive cells imaging, 3 d; cells co-treated with 5-aza-dC sensitizer; scaled so ellipticine positive control = 100%. activation, % at 7.58 µM. 0.055% of 360,000 active. AID 743238;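 active means mean normalized replicate activation at least 10% and every replicate at or above 10%; inconclusive means only one of the two criteria met; inactive means mean below 10% and not all replicates reach 10%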
#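 Material: SV40-immortalized XiGFP fibroblast cells, line 68-5-11 | Buffer or medium: DMEM containing 5-aza-dC | Dosing: One concentration, pinned | Times: 3 d treatment, 15 min room-temperature fixation | Controls: Ellipticine 6 µM positive control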
# Hits are given with their value; 0 = inactive; ? = inconclusive; - = no result shown. Sampled rows, rich in hits. Any-hit rate of the full collection: about 2%.
SMILES,CASP6 VEID inh,DENV2 CPE rescue,FN deposit inh,CaV13 ICDI inh,XiGFP reactiv
CO[C@H]1CN(C)C(=O)c2cc(NC(=O)Nc3ccccc3F)ccc2OC[C@@H](C)N(C)C[C@@H]1C,-,0,0,-,0
CCCOc1cc2c(C#N)c(N3CCCC3)nc(N)c2c(N)n1,38.7,?,0,0,0
C#CCOc1ccc(/C=C2/C(=O)N(c3ccc(S(N)(=O)=O)cc3)N=C2C)cc1OC,39.0,0,0,0,0
Cc1cccc(C)c1-n1cccc1/C=C1\SC(=S)N(c2cccc(C(=O)O)c2)C1=O,37,-,0,0,0
CC(=O)N1Cc2cc(C(=O)NCC(F)(F)F)nc(-c3cccc(-c4cncnc4)c3)c2[C@@H]1CCO,0,20.7,0,-,0
CNC[C@H]1Oc2c(NC(=O)c3ccncc3)cccc2C(=O)N([C@H](C)CO)C[C@@H]1C,0,0,0,-,0
CCn1c(SCc2cccc(F)c2)nnc1-c1ccncc1,0,47,0,0,0
CSc1nnc(C)c(=O)n1COC(=O)c1ccc([N+](=O)[O-])cc1,0,0,31,0,0
COc1ccc2c3c(n(C)c2c1)[C@H](CO)N(C(=O)Cc1ccccn1)CC31CCN(CC2CCCC2)CC1,0,0,0,-,0
CS(=O)(=O)Nc1ccc2c(c1)[C@H]1C[C@H](CC(=O)O)O[C@@H](CO)[C@H]1O2,0,25,0,-,0
Nc1c(C(=O)Nc2ccc(Br)cc2)sc2nc(-c3ccco3)ccc12,-,-,0,0,-
N=C1/C(=C\c2ccc(-c3cccc(Cl)c3)o2)C(=O)N=C2SC=C(c3ccccc3)N12,0,67,0,0,0
CCCC#Cc1ccc([C@H]2[C@H]3CN(C(=O)c4ccc(F)cc4)CC(=O)N3[C@H]2CO)cc1,0,0,-,-,0
C[C@H]1CN([C@@H](C)CO)S(=O)(=O)c2ccc(C#Cc3ccccc3)cc2O[C@@H]1CN(C)S(=O)(=O)c1cn(C)cn1,0,34.1,0,-,0
COc1ccc2oc(=O)c(-c3nc(C)cs3)cc2c1,-,-,0,0,-
CO[C@@H]1CN(C)C(=O)c2ccc(NC(=O)C3CC3)cc2OC[C@@H](C)N(C(=O)c2cccnc2)C[C@@H]1C,0,0,0,-,0
C[C@H]1CN(C)C(=O)c2cccc(N(C)C)c2O[C@H]1CN(C)C(=O)OC(C)(C)C,-,-,0,-,0
O=C(OCC(=O)N1N=C(c2ccc(Cl)cc2)CC1c1ccco1)c1ccco1 (stereo not drawn),0,0,0,0,0
Cn1cnc(S(=O)(=O)N2C[C@H](O)COC[C@H]3O[C@H](CC(=O)NC4CCCC4)CC[C@@H]32)c1,0,0,0,-,0
CC(C)NC(=O)Nc1ccc2c(c1)C(=O)N([C@H](C)CO)C[C@@H](C)[C@H](CN(C)Cc1ccc(C(F)(F)F)cc1)OCCCC[C@H](C)O2,0,0,0,-,0
O=C(Nc1ccc(Cl)cc1)N[C@H]1CC[C@@H](CCn2cc(Cc3ccccc3)nn2)O[C@H]1CO,0,45.8,-,-,0
O=C(Cc1cccc2ccccc12)NN1C(=O)CSC1=S,0,0,0,0,0
O=C(CSc1nc(=O)[nH]c2c1CCCC2)Nc1ccc(F)cc1F,0,41,0,0,0
CN(C)C(=O)c1ccc(-c2ccc([C@@H]3[C@H]4CN(C(=O)C5CCCC5)CCCCN4[C@H]3CO)cc2)cc1,0,0,-,-,-
COc1cccc(-c2ccc3c(c2)O[C@H](CN(C)C(=O)C2CCC2)[C@@H](C)CN([C@H](C)CO)S3(=O)=O)c1,0,0,-,-,0
SMILES,CASP6 VEID inh,DENV2 CPE rescue,FN deposit inh,CaV13 ICDI inh,XiGFP reactiv
Clc1ccc(C=Cc2ccccn2)c(Cl)c1,0,38,0,0,0
CCCNC(=O)[C@@H]1[C@@H](CO)[C@@H]2Cn3c(ccc(-c4ccccc4)c3=O)[C@@H]2N1CC1CC1,54.4,?,-,-,0
CCOC(=O)[C@]12CCCC=C1N(Cc1ccc3c(c1)OCO3)C(=O)[C@H](CC(=O)NCCCCc1ccccc1)C2,0,50,0,0,0
COc1cccc(-c2ccc([C@H]3[C@H]4CN(C(=O)c5ccc(F)cc5)CCCCN4[C@H]3CO)cc2)c1,0,0,-,-,0
CCC1(C)Cc2c(C#N)c(N)n(-c3ccccc3)c(=S)c2CO1 (stereo not drawn),36,0,0,0,0
COc1ccc(NC(=O)N(C)C[C@@H]2Oc3ccc(NS(=O)(=O)c4c(C)noc4C)cc3C(=O)N([C@@H](C)CO)C[C@@H]2C)cc1,0,26.9,-,-,0
COc1ccccc1NC(=O)N1CC(=O)N2[C@H](C1)[C@@H](c1ccc(C#CC(C)C)cc1)[C@@H]2CO,0,0,0,-,0
O=C(Nc1ccccc1F)N[C@H]1CC[C@H](CCNS(=O)(=O)c2ccccc2)O[C@@H]1CO,0,0,-,-,0
N#Cc1cccc(-c2ccc3c(c2)[C@@H]2[C@@H](CCN2Cc2ccncc2)[C@@H](CO)N3)c1,0,0,0,-,0
C[C@@H]1CN([C@H](C)CO)C(=O)c2cccc(NC(=O)c3ccc(-c4nccs4)cc3)c2O[C@H]1CN(C)C(=O)Nc1ccc(F)cc1,0,0,0,-,0
CC=Cc1ccc2n(c1=O)C[C@H]1N[C@@H]2[C@@H](C(=O)NCc2ccc3c(c2)OCO3)[C@@H]1CO (mixture of isomers),0,0,-,-,0
Cc1ccc(Cl)cc1-c1cc(C(=O)NCC2CCCCC2)[nH]n1,0,0,0,0,0
Cc1ccccc1NC(=O)c1c(C)nc(SCC(=O)OCc2ccccc2)c(C#N)c1-c1ccc(F)cc1,0,20,0,0,0
CC(=O)N1[C@H](CO)[C@H](c2ccccc2)[C@H]1CN(C)C(=O)c1ccccc1F,0,0,0,-,0
Cc1ccc(C(=O)Nc2ccc3c(c2)OCO3)cc1Cl,0,0,0,0,0
O=C(C[C@H]1C=C[C@H](NC(=O)c2ccncc2)[C@@H](CO)O1)Nc1ccccc1,0,0,0,-,0
C[C@H](CO)N1C[C@H](C)[C@@H](CN(C)S(=O)(=O)c2ccccc2)Oc2ccc(NS(=O)(=O)c3cccs3)cc2CC1=O,0,0,-,-,0
Cc1ccc(S(=O)(=O)N(CC(=O)Nc2ccccc2C(=O)O)c2cccc(Cl)c2C)cc1,47,0,0,0,0
CCS(=O)(=O)Nc1ccc2c(c1)C(=O)N(C)C[C@H](OC)[C@H](C)CN[C@H](C)CO2,0,21,0,-,0
CN(C)c1ccc(O)c2c1CC1CC3[C@@H](N(C)C)C(=O)C(C(N)=O)=C(O)[C@]3(O)C(=O)C1=C2O (stereo partly drawn),66.0,0,0,0,0
CCN(CC)S(=O)(=O)c1cccc(N=NC2=C(O)CCCC2=O)c1,-,-,0,0,0
O=C([C@H]1[C@H](CO)[C@H]2Cn3c(cccc3=O)[C@@H]1N2CC1CCCC1)N1CCOCC1,0,23.2,0,-,0
O=C(CCl)N1CCN(S(=O)(=O)c2ccc3ccccc3c2)CC1,74,0,0,0,0
CCCNC(=O)[C@@H]1[C@@H](CO)[C@@H]2Cn3c(cccc3=O)[C@H]1N2CCC(F)(F)F,0,0,0,-,0
